{"data": "Results from different studies", "cell line": "MM1.S", "observed": "cell growth or viability", "note": "Each line is one published result; the experiments were not run side by side."}
{"Structure (SMILES)": "C=CC(=O)N1CCC[C@@H](n2nc(-c3ccc(Oc4ccccc4)cc3)c3c(N)ncnc32)C1", "setting": "48 h", "measurement": "GI50", "result": "7560 nM"}
{"Structure (SMILES)": "O=C(C[C@@H](C(F)F)n1ccc(F)n1)N1CCC(O)(Cn2cnc3c(cnn3-c3ccc(F)cc3)c2=O)CC1", "test": "ATP luminescence", "setting": "5 days", "measurement": "IC50", "result": "33 nM"}
{"Structure (SMILES)": "CCS(=O)(=O)Nc1ccc(Oc2ccc(Cl)cc2)c(-c2cn(C)c(=O)c3ccccc23)c1", "test": "resazurin", "setting": "72 h", "measurement": "IC50", "result": "3.5 nM"}
{"Structure (SMILES)": "CON(C)C(=O)N1N=C(c2cc(F)ccc2F)S[C@@]1(CCCN)c1ccccc1", "test": "ATP luminescence", "setting": "72 h", "measurement": "IC50", "result": "4.9 nM"}
{"Structure (SMILES)": "N[C@@H]1CCCN(c2c(/C=C3\\SC(=O)NC3=O)cccc2-c2ccccc2)C1", "test": "thymidine uptake", "setting": "72 h", "measurement": "GI50", "result": "711 nM"}
{"Structure (SMILES)": "CC(C)C[C@H](NC(=O)[C@H](Cc1ccccc1)NC(=O)c1cnccn1)B(O)O", "test": "ATP luminescence", "setting": "48 h", "measurement": "IC50", "result": "15 nM"}
{"Structure (SMILES)": "CCOC(=O)C1=C(C)NC(=S)NC1c1cccc(O)c1 (centres unmarked)", "test": "ATP luminescence", "setting": "72 h", "measurement": "IC50", "result": "144000 nM"}
{"Structure (SMILES)": "CC(C)C[C@H](NC(=O)[C@H](Cc1ccccc1)NC(=O)c1cnccn1)B(O)O", "test": "ATP luminescence", "measurement": "EC50", "result": "1.5 nM"}
